The text below walks through data of ChEMBL document CHEMBL1795215, “Design, synthesis and biological assessment of novel N-substituted 3-(phthalimidin-2-yl)-2,6-dioxopiperidines and 3-substituted 2,6-dioxopiperidines for TNF-α inhibitory activity” (Bioorg Med Chem, 2011).

Series [1] concerns RAW264.7. The series can be described thus: Inhibition of LPS-induced TNFalpha production in mouse RAW264.7 cells assessed as TNFalph activity at 30 uM by ELISA relative to untreated control. Further details: scale not given: the % may be the effect or the level left. It is filed as functional. Put shortly: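 RAW 264.7 cells were cultured and exposed to compound at 30 μM together with LPS. TNF-α protein in the culture medium was quantified by a mouse TNF-α-specific ELISA and expressed as % of the appropriate control. Values are mean ± S.E.M., n = 3, with Student's t-test (P<0.05 significant).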
A general note: An ELISA detects its analyte on a solid surface through an enzyme-linked reagent.

Series [2] relates to RAW264.7. Description: Inhibition of LPS-induced TNFalpha production in mouse RAW264.7 cells assessed as TNFalph activity at 30 uM by ELISA relative to thalidomide. Type of series: functional. The method, boiled down: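 LPS-stimulated RAW 264.7 cells were treated at 30 μM, and TNF-α in the medium was measured by mouse TNF-α ELISA as % of vehicle control (n = 3). Fold activity relative to thalidomide = (100 − compound TNF-α % control)/(100 − thalidomide TNF-α % control).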

A short description of series [3]: Toxicity against mouse RAW264.7 cells assessed as cell viability at 30 uM by Cell titer 96 squeous one solution cell proliferation assay untreated control. It is filed as cell-based. To be noted: read-out: Activity. The method, boiled down: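 Viability of RAW 264.7 cells given 30 μM compound with LPS was read by CellTiter 96 Aqueous One tetrazolium dye formation, with absorbance at 490 nm. Results are % change in O.D. versus the appropriate control, mean ± S.E.M., n = 3, with Student's t-test (P<0.05 significant).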

Regarding `O=C1CCCC(=O)N1CN1C(=O)CCC(N2Cc3ccccc3C2=O)C1=O` (stereo unspecified), in the series with RAW264.7 [1], the Activity is reported as 79%. Besides, in the series on RAW264.7 [2], the “fold change (FC)” value came out at 21. In addition, the viability at 30 µM in series [3] came out at 102%.

`O=C1CCC(N2Cc3ccccc3C2=O)C(=O)N1CSC(=S)NC1CCCCC1` (stereo unspecified): the Activity with RAW264.7 [1] was 55%. In the series on RAW264.7 [2], the “fold change (FC)” value is reported as 45. In series [3], the viability at 30 µM stood at 103%.

For the compound `O=C1CCC(N2C(=O)c3cccnc3C2=O)C(=O)N1` (stereo unspecified), the Activity in the series with RAW264.7 [1] stood at 104%. For the same compound, in the series with RAW264.7 [2], the “fold change (FC)” value was -4. Moreover, the viability at 30 µM in series [3] is 95%.

Take `N=C1c2ccccc2C(=O)N1C1CCC(=O)NC1=O` (stereo unspecified): in the series with RAW264.7 [1], the Activity came to 67%. The “fold change (FC)” value in the series with RAW264.7 [2] is reported as 33. In addition, the viability at 30 µM in series [3] was determined as 84%.

Turning to `O=C1CCC(N2Cc3ccccc3C2=O)C(=O)N1CN1C(=S)CCCC1=S` (stereo unspecified), the Activity with RAW264.7 [1] turned out to be 63%. Moreover, the “fold change (FC)” value with RAW264.7 [2] is 37. In series [3], the viability at 30 µM is 94%.

On to `O=C1CCC(N2C(=O)c3ccncc3C2=O)C(=O)N1` (stereo unspecified), for which, in the series on RAW264.7 [1], the Activity was found to be 96%. Also, in the series on RAW264.7 [2], the “fold change (FC)” value is listed as 4. Besides, the viability at 30 µM in series [3] came out at 96%.

For `O=C1CCC(N2Cc3ccccc3C2=O)C(=O)N1CN1C(=S)c2ccccc2C1=S` (stereo unspecified), the Activity in the series on RAW264.7 [1] came to 52%. For the same compound, the “fold change (FC)” value with RAW264.7 [2] was 48. The viability at 30 µM in series [3] stood at 82%.

Consider `O=C1CCC(N2Cc3ccccc3C2=O)C(=O)N1CSC(=S)N1CCCCC1` (stereo unspecified), for which the Activity in the series with RAW264.7 [1] is given as 96%. Besides, the “fold change (FC)” value with RAW264.7 [2] is reported as 4. The viability at 30 µM in series [3] came to 112%.

Take `O=C1CCC(N2Cc3ccccc3C2=O)C(=O)N1CN1C(=O)c2ccccc2C1=O` (stereo unspecified): the Activity in the series with RAW264.7 [1] was 88%. Also, the “fold change (FC)” value with RAW264.7 [2] amounted to 12. The viability at 30 µM in series [3] was 98%.

Take `O=C1CCC(N2S(=O)(=O)c3ccccc3S2(=O)=O)C(=O)N1` (stereo unspecified): in the series with RAW264.7 [1], the Activity stood at 55%. The “fold change (FC)” value in the series on RAW264.7 [2] was 45. In addition, the viability at 30 µM in series [3] is 109%.

`N=C1N/C(=N\C2CCC(=O)NC2=O)c2ccccc21` (stereo unspecified): the Activity with RAW264.7 [1] was 61%. Also, in the series with RAW264.7 [2], the “fold change (FC)” value is 39. Moreover, the viability at 30 µM in series [3] was 116%.

As to `Nc1cccc2c1CN(C1CCC(=O)NC1=O)C2=O` (stereo unspecified) [LENALIDOMIDE], the Activity in the series with RAW264.7 [1] was determined as 109%. Further, the fold change (FC) with RAW264.7 [2] is -9. Besides, the viability at 30 µM in series [3] amounted to 106%.
